Values joined by “and” are separate entries in the source; they are usually repeats but may differ in a detail not shown here. Identical values can stand only once. Like-named read-outs stand apart in the source and are kept apart here.
Columns and labels:
Aβ1–37 and Aβ1–38 = assay: urea gel Western blotting of Aβ species; format: cell-based
total Aβ1–x = total Aβ1–x formation; format: cell-based
CYP3A4 [1] = target: T1, CYP3A4 (Homo sapiens, UniProt P08684); assay: CYP 3A4 HLM time-dependent inhibition; format: in vitro ADME
T1 sequence (P08684 whole entry): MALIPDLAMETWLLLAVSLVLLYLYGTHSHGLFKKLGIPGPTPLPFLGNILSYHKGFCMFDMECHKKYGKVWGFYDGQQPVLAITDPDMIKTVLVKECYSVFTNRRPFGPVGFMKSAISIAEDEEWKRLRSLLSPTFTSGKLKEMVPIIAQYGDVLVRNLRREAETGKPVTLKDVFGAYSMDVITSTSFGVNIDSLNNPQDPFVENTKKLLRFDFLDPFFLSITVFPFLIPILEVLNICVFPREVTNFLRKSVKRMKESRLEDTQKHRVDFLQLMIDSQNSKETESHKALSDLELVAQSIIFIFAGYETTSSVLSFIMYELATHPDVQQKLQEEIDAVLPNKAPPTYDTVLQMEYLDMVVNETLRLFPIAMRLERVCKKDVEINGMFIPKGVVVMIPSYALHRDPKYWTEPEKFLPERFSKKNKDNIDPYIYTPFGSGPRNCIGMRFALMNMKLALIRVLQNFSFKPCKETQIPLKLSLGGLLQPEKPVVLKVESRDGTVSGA

hERG ion channel = hERG ion channel (Homo sapiens, UniProt Q12809); assay: hERG patch-clamp electrophysiology; format: cell-based
Sequence of hERG ion channel (Q12809 whole entry): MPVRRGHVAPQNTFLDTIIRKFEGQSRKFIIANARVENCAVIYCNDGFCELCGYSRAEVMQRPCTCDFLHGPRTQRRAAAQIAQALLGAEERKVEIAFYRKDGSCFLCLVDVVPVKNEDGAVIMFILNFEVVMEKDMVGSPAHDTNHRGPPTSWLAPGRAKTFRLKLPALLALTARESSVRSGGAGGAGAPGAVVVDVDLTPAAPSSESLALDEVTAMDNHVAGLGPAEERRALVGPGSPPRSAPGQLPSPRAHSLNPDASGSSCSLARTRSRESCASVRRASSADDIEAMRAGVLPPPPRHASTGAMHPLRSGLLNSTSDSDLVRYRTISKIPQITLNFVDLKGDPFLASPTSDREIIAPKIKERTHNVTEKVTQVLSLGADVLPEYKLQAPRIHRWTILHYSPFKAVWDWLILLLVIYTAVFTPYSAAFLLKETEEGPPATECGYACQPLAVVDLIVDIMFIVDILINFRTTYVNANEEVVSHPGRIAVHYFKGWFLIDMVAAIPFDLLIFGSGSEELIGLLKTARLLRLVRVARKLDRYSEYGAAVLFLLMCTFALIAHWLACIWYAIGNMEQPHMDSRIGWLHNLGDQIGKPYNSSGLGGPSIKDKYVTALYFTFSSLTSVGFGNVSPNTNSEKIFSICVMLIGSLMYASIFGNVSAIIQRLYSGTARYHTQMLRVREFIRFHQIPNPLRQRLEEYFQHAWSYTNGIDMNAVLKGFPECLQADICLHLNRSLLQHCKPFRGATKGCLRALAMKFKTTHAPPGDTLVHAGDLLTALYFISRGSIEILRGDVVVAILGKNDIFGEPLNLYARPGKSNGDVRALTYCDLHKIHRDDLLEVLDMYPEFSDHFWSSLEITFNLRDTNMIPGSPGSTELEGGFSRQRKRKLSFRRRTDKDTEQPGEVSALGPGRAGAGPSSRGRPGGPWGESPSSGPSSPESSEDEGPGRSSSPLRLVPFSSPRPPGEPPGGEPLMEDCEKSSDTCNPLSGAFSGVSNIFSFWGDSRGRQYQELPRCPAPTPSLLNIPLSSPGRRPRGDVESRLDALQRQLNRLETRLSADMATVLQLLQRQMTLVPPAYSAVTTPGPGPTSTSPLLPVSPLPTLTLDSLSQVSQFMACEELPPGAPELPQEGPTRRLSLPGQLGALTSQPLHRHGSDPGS

[2] = in vitro biotransformation assays; format: in vitro ADME
[3] = 4 day oral dosing study in rats; format: in vivo
rabbit telemetry study = format: in vivo
pharmacokinetics in rat = conditions: Sprague-Dawley, in vivo, iv, 2 mg/kg
CYP3A4 [4] = target: T1, CYP3A4; assay: recombinant CYP3A4 inhibition; format: in vitro ADME
Method in brief: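 Recombinant human CYP3A4 was incubated with the test compound for 30 min, and an IC50 was determined.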

[5] = cited from earlier work
Caco-2 permeability = format: in vitro ADME; conditions: human
acute oral dose in dogs = format: in vivo
Method in brief: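 Dogs received a single acute oral dose of 300 mg/kg. Bilirubin and other clinical pathology were assessed, and plasma Cmax and AUC were measured. Margins were taken relative to projected human Cmax and AUC at the efficacious clinical dose.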

[6] = hemodynamics in conscious rats; format: in vivo; conditions: any dose studied
H4-APPsw cells = assay: Aβ species in cultured H4-APPsw cells by mass spectrometry; format: cell-based
[7] = pharmacokinetics in cynomolgus monkey; conditions: male, in vivo, iv, 1 mg/kg
pharmacokinetics in dog = conditions: male, beagle, in vivo, iv, 1 mg/kg
CYP2C subfamily = assay: CYP inhibition in human liver microsomes, CYP2C subfamily; format: in vitro ADME
[8] = projected human PK and dose; conditions: 110 mg QD, steady state
Method in brief: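 Human PK was predicted by allometric scaling of rat, dog and cynomolgus monkey PK, then combined with a rat PK/PD indirect response model.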

[9] = system: rest of the CYP isoforms tested (other than the CYP2C subfamily); assay: CYP inhibition in human liver microsomes, rest of isoforms; format: in vitro ADME
Aβ peptide species = conditions: intravenous administration; cited from earlier work
[10] = 2-week oral repeat dose toxicity study in rats; format: in vivo
Method in brief: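 Rats received the test compound orally for 2 weeks at 10, 30 and 100 mg/kg in repeat dosing. Endpoints included signs of stress, food consumption, duodenal histology for Notch-related goblet cell metaplasia, and liver for hepatotoxicity and necrosis.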

CYP3A4 mRNA = CYP3A4 mRNA induction in cryopreserved primary human hepatocytes; format: cell-based; conditions: 3.3–10 μM
[11] = single oral doses 10 to 1200 mg, multiweek daily 50 to 200 mg

Structure (SMILES): CNc1nc(Nc2ccc(-n3cncn3)c(OC)c2)nc(-c2ccccc2)n1 [Compound 1]
- levels of Aβ1–37 and Aβ1–38 (Aβ1–37 and Aβ1–38): increased levels
- effect on total Aβ1–x formation (total Aβ1–x): No effect

Structure (SMILES): CNc1nc(Cc2ccccc2)nc(Nc2ccc(-n3cnc(C)c3)c(OC)c2)n1 [Compound 2, 6-benzyl-N2-(3-methoxy-4-(4-methyl-1H-imidazol-1-yl)phenyl)-N4-methyl-1,3,5-triazine-2,4-diamine]
- CYP3A4 inhibition (CYP3A4 [1]; in words): potent and time-dependent CYP3A4 inhibition
- hERG inhibition (hERG ion channel; in words): potent hERG inhibition

Structure (SMILES): CNc1nc(Nc2ccc(-n3cnc(Cl)c3)c(OC)c2)nc2c1CC[C@H]2c1ccccc1 [Compound 3]
- metabolism [2]: confined to N-demethylation and monohydroxylation of the D-ring
- tissue examination finding ([3]; 4 days oral, 10, 30, and 100 mg/kg): hepatocellular necrosis at all doses studied
- plasma bilirubin finding ([3]; 4 days oral, all doses, visibly yellow plasma): increase in unconjugated bilirubin
- safety margin vs the hERG NOAEL (rabbit telemetry study; rabbit telemetry): 40 fold

Structure (SMILES): CNc1nc(Nc2ccc(-n3cnc(C)n3)c(OC)c2)nc2c1CC[C@H]2c1ccc(F)cc1 [Compound 4, (S)-7-(4-fluorophenyl)-N^2-(3-methoxy-4-(3-methyl-1H-1,2,4-triazol-1-yl)phenyl)-N^4-methyl-6,7-dihydro-5H-cyclopenta[d]pyrimidine-2,4-diamine]
- AMES result (AMES): negative
- clearance at 24 h (pharmacokinetics in rat): 11.2 ± 0.4 mL/min/kg
- CYP 3A4 HLM time-dependent inhib. KI (CYP3A4 [1]; HLM): 82.5 µM and 83 µM
- IC50 (CYP3A4 [4]): 0.51 µM
- ALT finding ([5]; 200 mg for 24 days): ALT elevations were observed
- tolerability ([5]; dosed acutely): well tolerated
- Aβ1–37 and Aβ1–38 in plasma and CSF [5, 11]: dose-dependent increase
- Aβ1–42 and Aβ1–40 in plasma and CSF [5, 11]: decrease
- total Aβ1–x in plasma and CSF [5, 11]: no change
- Papp (Caco-2 permeability): 3.5 ×10⁻⁶ cm/s
- margin in Cmax to the projected efficacious clinical dose (acute oral dose in dogs; 300 mg/kg): 43 fold
- tolerability (acute oral dose in dogs; acute oral dose of 300 mg/kg): tolerated with no significant changes in bilirubin levels or other clinical pathological assessments
- hemodynamic effects (blood pressure, heart rate) [6]: not seen
- change in Aβ1–37 and Aβ1–38 (H4-APPsw cells): corresponding increase
- change in Aβ1–42 and Aβ1–40 (H4-APPsw cells): large decrease
- total Aβ1–x (total Aβ1–x; concentrations up to 10 μM, Aβ1–x ELISA, H4-APPsw cells): unchanged
- clearance at 24 h [7]: 31.3 ± 9.5 mL/min/kg
- clearance at 24 h (pharmacokinetics in dog): 12.5 ± 1.2 mL/min/kg
- CYP2C subfamily IC50s (CYP2C subfamily): single digit micromolar
- projected human brain Aβ1–42 reduction [8]: 31%
- IC50 [9]: > 17 µM
- distribution among Aβ peptide species in rat brain and CSF (Aβ peptide species): same distribution among Aβ peptide species was recapitulated
- Notch-related goblet cell metaplasia in the duodenum ([10]; 2-week oral): no Notch-related goblet cell metaplasia
- bilirubin finding ([10]; 2-week oral): minimal, nontoxicologically significant bilirubin elevation
- hepatotoxicity or necrosis ([10]; 2-week oral): no hepatotoxicity or necrosis was observed
- tolerability ([10]; 2-week oral, 10, 30, and 100 mg/kg): well tolerated
- findings in high dose group ([10]; 2-week, 100 mg/kg oral): stress and reduced food consumption effects
- margin over the projected human efficacious exposure at the NOAEL ([10]; 2-week, NOAEL 30 mg/kg, vs 4 μM·h): 48 fold
- elevation of CYP3A4 mRNA (CYP3A4 mRNA): 36–43%
- fold less potent at hERG than compound 3 (hERG ion channel): 6 fold
- change in QTcf (rabbit telemetry study; unconscious rabbits, 3 mg/kg): no change
- exposure (rabbit telemetry study; unconscious rabbits, 10 mg/kg): 50 µM
- hemodynamic effects (rabbit telemetry study; unconscious rabbits, doses of 10 mg/kg and higher): increased blood pressure and decreased heart rate

Source: publication PMC6421538 (ACS Medicinal Chemistry Letters, 2019)
